Assay results from ChEMBL document CHEMBL5113395, “Azetidin-2-one-based small molecules as dual hHDAC6/HDAC8 inhibitors: Investigation of their mechanism of action and impact of dual inhibition profile on cell viability” (Eur J Med Chem, 2022).
Calls of active or inactive are those of the source. The calls are words filed in the database; no cut-off is given here.

Tests used:
[1] = species: Homo sapiens; test: Selectivity index, ratio of IC50 for inhibition of recombinant human full length C-terminal FLAG/His-tagged HDAC1 expressed in Sf9 insect cells to IC50 for inhibition recombinant human HDAC8
In short: (§1)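 HDAC1 and HDAC6 IC50 values from the ZMAL fluorogenic assay: 37 °C for 90 min, then trypsin/TSA development, read at ex 390/em 460 nm. HDAC8 IC50 from the kit enzyme (0.45 U/reaction), 0.5% DMSO, 15 min preincubation with compound, 50 μM Fluor de Lys substrate, 1 h at 30 °C. HDAC8 reaction quenched with TSA (2 μM) in developer, 1 h, read at ex 370/em 450 nm, IC50 by nonlinear regression. Ratio of IC50s.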

[2] = molecular target: T1, Polyamine deacetylase HDAC10 (Homo sapiens, UniProt Q969S8); test: Inhibition of recombinant human N-terminal FLAG tagged HDAC10 expressed in baculovirus infected Sf9 insect cells using fluorogenic substrate measured after 30 mins by fluorescence plate reader analysis
T1 sequence (Q969S8 whole entry): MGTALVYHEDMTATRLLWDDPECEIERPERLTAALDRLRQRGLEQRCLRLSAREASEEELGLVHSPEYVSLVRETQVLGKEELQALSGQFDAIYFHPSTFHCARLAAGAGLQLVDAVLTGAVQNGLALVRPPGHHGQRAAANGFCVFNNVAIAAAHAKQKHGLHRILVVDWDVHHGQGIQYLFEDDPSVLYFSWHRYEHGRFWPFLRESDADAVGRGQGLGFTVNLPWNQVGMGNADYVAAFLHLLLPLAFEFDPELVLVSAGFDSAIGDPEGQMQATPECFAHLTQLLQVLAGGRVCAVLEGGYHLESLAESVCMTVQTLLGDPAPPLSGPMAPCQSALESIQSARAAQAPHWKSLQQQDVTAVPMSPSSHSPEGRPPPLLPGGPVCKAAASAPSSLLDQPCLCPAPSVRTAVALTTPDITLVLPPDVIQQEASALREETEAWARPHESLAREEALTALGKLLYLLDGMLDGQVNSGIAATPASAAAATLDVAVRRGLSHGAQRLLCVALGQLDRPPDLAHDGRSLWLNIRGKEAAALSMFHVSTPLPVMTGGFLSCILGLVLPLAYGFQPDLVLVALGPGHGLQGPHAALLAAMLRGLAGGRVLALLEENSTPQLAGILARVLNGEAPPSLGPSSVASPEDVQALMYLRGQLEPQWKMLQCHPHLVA

[3] = test system: HCT-116; test: Antiproliferation activity against human HCT-116 cells assessed as reduction in cell viability at 5 to 50 uM measured after 48 hrs by MTT assay; type: functional, cell-based; details: dose 5-50 µM
In short: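 HCT116 cells in DMEM with 10% heat-inactivated FBS were seeded at 3×10^4 cells/well and treated in triplicate at 1, 5, 10 and 50 µM for 24 and 48 h. MTT at 0.5 mg/mL was added for 3 h, formazan was dissolved in DMSO, and absorbance was read at 570 nm.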

[4] = species: Homo sapiens; test: Selectivity index, ratio of IC50 for inhibition of recombinant human full length C-terminal FLAG/His-tagged HDAC1 expressed in Sf9 insect cells to IC50 for inhibition of recombinant human full length N-terminal GST-tagged HDAC6 expressed in Sf9 cells
In short: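 Human recombinant HDAC1 or HDAC6 in Tris-HCl pH 8.0 buffer (NaCl, KCl, MgCl2, 1 mg/mL BSA). Incubated with inhibitor dilutions in DMSO and fluorogenic ZMAL substrate (126 μM) at 37 °C for 90 min. Stopped with trichostatin A/trypsin, 30 min at 37 °C. Fluorescence read at ex 390/em 460 nm. IC50 from at least three determinations; ratio HDAC1/HDAC6 IC50.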

[5] = molecular target: Histone deacetylase 1 (Homo sapiens, UniProt Q13547); test: Inhibition of recombinant human full length C-terminal FLAG/His-tagged HDAC1 expressed in Sf9 insect cells using ZMAL (Z-(Ac)Lys-AMC as substrate measured after 90 mins by fluorescence plate reader analysis
Sequence of Histone deacetylase 1 (Q13547 whole entry): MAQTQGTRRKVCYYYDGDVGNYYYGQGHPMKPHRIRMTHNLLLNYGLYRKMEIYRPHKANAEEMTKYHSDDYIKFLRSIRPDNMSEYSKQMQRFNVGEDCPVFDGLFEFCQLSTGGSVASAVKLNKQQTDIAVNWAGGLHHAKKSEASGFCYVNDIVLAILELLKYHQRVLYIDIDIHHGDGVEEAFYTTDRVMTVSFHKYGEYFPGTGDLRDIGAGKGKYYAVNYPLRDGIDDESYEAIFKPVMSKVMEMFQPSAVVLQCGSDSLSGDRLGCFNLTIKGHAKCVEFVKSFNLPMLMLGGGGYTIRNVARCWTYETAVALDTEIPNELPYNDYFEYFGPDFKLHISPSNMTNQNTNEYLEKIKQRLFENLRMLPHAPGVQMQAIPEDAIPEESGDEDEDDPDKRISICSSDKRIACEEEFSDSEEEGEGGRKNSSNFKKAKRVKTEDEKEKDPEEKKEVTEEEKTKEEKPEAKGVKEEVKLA

[6] = species: Homo sapiens; test: Selectivity index, ratio of IC50 for inhibition of recombinant human full length N-terminal GST-tagged HDAC6 expressed in Sf9 cells to IC50 for inhibition of recombinant human HDAC8; in short: as §1
[7] = Cytotoxicity against mouse NIH3T3 cells assessed as inhibition of cell growth by neutral red uptake assay
[8] = test system: U-937; test: Antiproliferation activity against human U-937 cells assessed as reduction in cell viability at 5 to 50 uM measured after 48 hrs by CCK-8 assay; type: functional, cell-based; details: dose 5-50 µM
In short: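 U937 cells were exposed in triplicate to 1, 5, 10 and 50 µM for 24 and 48 h. CCK-8 (WST-8) reagent was then added, with 3 h further incubation at 37 °C, and absorbance was read at 450 nm to give viability.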

[9] = molecular target: T2, Histone deacetylase 8 (Homo sapiens, UniProt Q9BY41); test: Inhibition of recombinant human HDAC8 using FLUOR DE LYS as substrate preincubated for 15 mins followed by substrate addition measured after 1 hrs by fluorescence plate reader analysis
T2 sequence (Q9BY41 whole entry): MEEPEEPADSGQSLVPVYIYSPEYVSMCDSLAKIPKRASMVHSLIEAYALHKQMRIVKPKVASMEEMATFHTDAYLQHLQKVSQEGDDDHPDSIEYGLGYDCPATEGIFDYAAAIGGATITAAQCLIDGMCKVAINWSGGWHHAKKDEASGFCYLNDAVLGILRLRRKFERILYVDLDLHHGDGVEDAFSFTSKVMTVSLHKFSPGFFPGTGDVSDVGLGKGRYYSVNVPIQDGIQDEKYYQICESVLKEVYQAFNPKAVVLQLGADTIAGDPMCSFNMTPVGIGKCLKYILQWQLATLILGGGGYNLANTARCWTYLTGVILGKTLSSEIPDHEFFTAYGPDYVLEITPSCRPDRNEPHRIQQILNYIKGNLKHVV
In short: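 Kit recombinant human HDAC8 (0.45 U/reaction) was preincubated 15 min with compound (0.5% DMSO; DMSO-only control). Fluor de Lys substrate was then added at 50 µM final and the reaction ran 1 h at 30 °C. It was quenched with 2 µM TSA in Developer II for a further 1 h at 30 °C, and fluorescence read at ex 370/em 450 nm. IC50 came from nonlinear dose–response fitting.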

[10] = molecular target: T3, Histone deacetylase 8 (Homo sapiens) (UniProt Q9BY41); test: Inhibition of HDAC8 in human HCT-116 cells assessed as increase in acetylation level of SMC3 at 10 uM measured after 24 hrs by Western blot analysis; type: cell-based
T3 sequence (whole entry): T2 sequence (Q9BY41 whole entry)
In short: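 HCT116 or U937 cells were treated at 10 µM for 24–48 h and lysed in NP40 buffer with protease/phosphatase inhibitors. 50 µg protein was resolved by SDS-PAGE and probed with anti-acetyl-SMC3 (Lys105/106, 1:1000), normalized to GAPDH (1:3000). PCI served as positive control, and band intensities were semi-quantified by densitometry.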

| Structure (SMILES) | Ratio IC50 [1] | IC50 [2] [µM] | Activity [3] | Ratio IC50 [4] | IC50 [5] [µM] | Ratio IC50 [6] | CC50 [7] [µM] | Activity [8] | IC50 [9] [µM] | inhibition [10] |
| --- | --- | --- | --- | --- | --- | --- | --- | --- | --- | --- |
| O=C(NO)c1ccc(CNC(=O)N2CCC(N3CC(c4ccccc4)(c4ccccc4)C3=O)CC2)cc1 | 43 | 6.5 | Active | 1260 | 4.3 | 29 | 40 | Active | 0.099 | Active |
| O=C(NO)c1ccc(CNC(=O)N2CCC(N3C(=O)[C@H](c4ccccc4)[C@H]3c3ccccc3)CC2)cc1 (racemic) | 100 | 6.6 | Active | 200 | 4.2 | 2 | 101 | Active | 0.042 | Active |
| O=C(NO)c1ccc(CC(=O)N2CCC(N3CC(c4ccccc4)(c4ccccc4)C3=O)CC2)cc1 | 86 | 5.1 | Active | 106 | 9.7 | 1 | 48 | Active | 0.113 | Active |
